Source: ChEMBL document CHEMBL4393705, “New chalcone-sulfonamide hybrids exhibiting anticancer and antituberculosis activity” (Eur J Med Chem, 2019)
≈ marks a conversion by molar mass, not a printed value.

Assays:
Assay type in all cases: functional
PC-3 = test: Anticancer activity against human PC3 cells assessed as increase in cell death at 10 uM after 48 hrs by SRB assay relative to control
Method in brief: (§1)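 NCI-60 single-dose screen at 10 µM in RPMI-1640 with 5% FBS and 2 mM glutamine. Exposure was 48 h at 37°C, 5% CO2, with time-zero plates fixed at dosing. Read-out was TCA fixation and SRB at 515 nm. Growth percent = (Ti−Tz)/Tz×100 where Ti<Tz, so negative values mean net cell loss.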

HOP-92 = test: Anticancer activity against human HOP92 cells assessed as increase in cell death at 10 uM after 48 hrs by SRB assay relative to control; method in brief: as §1
ACHN = test: Anticancer activity against human ACHN cells assessed as cell growth inhibition measured after 48 hrs by SRB assay; conditions: for CC50: read-out: LC50 (the source's name)
Method in brief: (§2)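 NCI-60 five-dose screen at 100, 10, 1.0, 0.1 and 0.01 µM final. Cells in RPMI-1640 with 5% FBS and 2 mM glutamine were seeded 24 h ahead at 37°C, 5% CO2. Compound exposure was 48 h, followed by TCA fixation and SRB staining, read at 515 nm. GI50 is the concentration giving 50% lower net protein increase than control, using time-zero plates.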

[1] = tested on: Mycobacterium tuberculosis; test: Antitubercular activity against Mycobacterium tuberculosis H37Rv ATCC27294 measured after 2-3 weeks by agar dilution SPOTi assay; conditions: H37Rv ATCC 27294
Method in brief: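 Agar dilution SPOTi on Middlebrook 7H10 with 0.5% glycerol and 10% OADC. Final compound levels 50, 20, 10, 5, 2 mg/L, added from DMSO dilutions. 2 µL of a 10^6 CFU/mL inoculum from a 4-week Löwenstein-Jensen culture spotted per well, incubated 2-3 weeks at 37°C. MIC is the lowest concentration with no visible growth. Repeated on a separate day; isoniazid was the reference.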

Hs-578T = test: Anticancer activity against human Hs578T cells assessed as cell growth inhibition measured after 48 hrs by SRB assay; method in brief: as §2
CAKI-1 = test: Anticancer activity against human Caki1 cells assessed as cell growth inhibition measured after 48 hrs by SRB assay; conditions: CAKI-1, 48 h; method in brief: as §2
HCT-116 = test: Anticancer activity against human HCT116 cells assessed as increase in cell death at 10 uM after 48 hrs by SRB assay relative to control; method in brief: as §1
RPMI-8226 = test: Anticancer activity against human RPMI8226 cells assessed as increase in cell death at 10 uM after 48 hrs by SRB assay relative to control; method in brief: as §1
786-0 = test: Anticancer activity against human 786-O cells assessed as increase in cell death at 10 uM after 48 hrs by SRB assay relative to control; method in brief: as §1
SNB-19 = test: Anticancer activity against human SNB19 cells assessed as cell growth inhibition measured after 48 hrs by SRB assay; conditions: SNB-19, 48 h
Method in brief: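 NCI 60-cell screen, five-dose mode at 100, 10, 1.0, 0.1 and 0.01 µM. Cells grown in RPMI-1640 with 5% FBS and 2 mM L-glutamine, seeded and held 24 h at 37°C, 5% CO2, then exposed for 48 h. Fixed with cold TCA (10% final), stained with 0.4% SRB and read at 515 nm. Time-zero plates were used. GI50 is the concentration giving 50% lower net protein increase than control.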

M14 = test: Anticancer activity against human M14 cells assessed as increase in cell death at 10 uM after 48 hrs by SRB assay relative to control; method in brief: as §1
SF-539 = test: Anticancer activity against human SF539 cells assessed as increase in cell death at 10 uM after 48 hrs by SRB assay relative to control
Method in brief: (§3)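 NCI single-dose screen at 10 µM. Cells in RPMI-1640 with 5% FBS and 2 mM L-glutamine, preincubated 24 h, then exposed 48 h at 37°C, 5% CO2. Protein measured by TCA fixation and SRB staining, absorbance 515 nm. Growth percent is calculated against time-zero and untreated control plates; negative values indicate net cell loss.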

K562 = test: Anticancer activity against human K562 cells assessed as tumour cell growth at 10 uM after 48 hrs by SRB assay relative to control
Method in brief: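 NCI 60-line primary screen at a single 10 μM dose in RPMI-1640 with 5% FBS and 2 mM L-glutamine. Cells were preincubated 24 h at 37 °C in 5% CO₂, with time-zero plates fixed with TCA. Compounds (DMSO, diluted in gentamicin medium) were incubated 48 h, then cells TCA-fixed and stained with 0.4% SRB (A515). Growth percent was derived from time-zero, control and treated absorbances.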

U-251 = test: Anticancer activity against human U251 cells assessed as increase in cell death at 10 uM after 48 hrs by SRB assay relative to control; method in brief: as §3

SMILES	Activity (PC-3) [%]	Activity (HOP-92) [%]	GI50 (ACHN) [µM]	CC50 (ACHN) [µM]	MIC [1] [µM]	GI50 (Hs-578T) [µM]	LC50 (Hs-578T) [µM]	GI50 (CAKI-1) [µM]	LC50 (CAKI-1) [µM]	Activity (HCT-116) [%]	Activity (RPMI-8226) [%]	Activity (786-0) [%]	GI50 (SNB-19) [µM]	LC50 (SNB-19) [µM]	Activity (M14) [%]	Activity (SF-539) [%]	Activity (K562) [%]	Activity (U-251) [%]
COc1ccc(C(=O)/C=C/c2ccc(Cl)cc2)cc1S(N)(=O)=O	55.63	26.57	1.94	8.75	14 (≈ 4.93 µg/mL)	3.28	> 100	2.72	32.5	78.33	31.74	30.67	3.1	33.4	57.32			
COc1ccc(C(=O)/C=C/c2ccc(Cl)cc2)cc1S(=O)(=O)Nc1c(N)nc(SC)[nH]c1=O			3.23	36.5	20 (≈ 10.1 µg/mL)	3.56	> 100	3.83	79.5				2.52	32.2		5.49	3.84	4.2
